Measured values as given in article PMC6980386 (Traffic (Copenhagen, Denmark), 2019).

Tests used:
FL huCD4 V28K = experiment: CADA down-modulation of cellular huCD4; format: cell-based, human; details: HEK293T, 48h
Method in brief: (§1)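 HEK293T cells, seeded overnight in DMEM with 10% serum, 1 mM sodium pyruvate and 0.075% NaHCO₃, were lipofected with full-length human CD4 (WT or mutant). Test compound in DMSO was added 6 h post-transfection as 1:5 serial dilutions (50–0.016 μM) for 48 h. Surface CD4 was stained with FITC/APC anti-CD4 (SK3) and read by flow cytometry. IC50 is 50% of the untreated signal, from four-parameter fits of ≥3 replicate experiments. FC is mutant/WT mean IC50.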

FL huCD4 V29A = FL huCD4 V29A (Homo sapiens, UniProt P01730, V29A); experiment: CADA down-modulation of cellular huCD4; format: cell-based
Method in brief: as §1

FL huCD4 T23A = FL huCD4 T23A (Homo sapiens, UniProt P01730, T23A); experiment: CADA down-modulation of cellular huCD4; format: cell-based
Method in brief: as §1

FL huCD4 K27R = FL huCD4 K27R (Homo sapiens, UniProt P01730, K27R); experiment: CADA down-modulation of cellular huCD4; format: cell-based; details: HEK293T, 48h
Method in brief: as §1

huCD4_1–32-YFP N2A = huCD4_1–32-YFP N2A (Homo sapiens, UniProt P01730, N2A); experiment: CADA inhibition of huCD4_1–32-YFP secretion; format: cell-based
Method in brief: (§2)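 HEK293T cells were grown in DMEM with 10% FBS and 10 mM HEPES, seeded and left to adhere overnight, then transiently transfected with plasmid by Lipofectamine. Test compound was added 6 h after transfection as a 1:5 serial dilution (50 to 0.016 μM) for 48 h. Secreted YFP in the supernatant was captured on GFP-Trap magnetic beads for 1 h, washed with PBS and measured by flow cytometry. IC50 is the concentration that halves the signal relative to the untreated control, taken from a four-parameter fit of at least three replicate experiments. FC is the mutant mean IC50 divided by the WT mean IC50.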

FL huCD4 G4A = FL huCD4 G4A (Homo sapiens, UniProt P01730, G4A); experiment: CADA down-modulation of cellular huCD4; format: cell-based
Method in brief: as §1

huCD4_1–32-YFP L14A = huCD4_1–32-YFP L14A (Homo sapiens, UniProt P01730, L14A); experiment: CADA inhibition of huCD4_1–32-YFP secretion; format: cell-based
Method in brief: as §2

[1] = target: truncated huCD4 D1D2 L18A (Homo sapiens, UniProt P01730, L18A); experiment: Cell-free in vitro translation and translocation; format: biochemical; details: 15 μM CADA
Method in brief: (§3)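 Truncated huCD4 D1D2 (lacking glycosylation sites and membrane anchor) was made by PCR and transcribed with T7. Proteinase K protection ran 30 min on ice and was quenched with PMSF. Products were separated by SDS-PAGE and imaged by phosphor imaging. The SP-cleaved band was normalised to the matching control. Data are from 2–5 independent experiments, compared with WT by Welch t test.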

FL huCD4 H9A = FL huCD4 H9A (Homo sapiens, UniProt P01730, H9A); experiment: CADA down-modulation of cellular huCD4; format: cell-based
Method in brief: as §1

[2] = target: truncated huCD4 D1D2 A17V (Homo sapiens, UniProt P01730, A17V); experiment: Cell-free in vitro translation and translocation; format: biochemical; details: 15 μM CADA
Method in brief: as §3

huCD4_1–32-YFP L30A = huCD4_1–32-YFP L30A (Homo sapiens, UniProt P01730, L30A); experiment: CADA inhibition of huCD4_1–32-YFP secretion; format: cell-based
Method in brief: as §2

[3] = target: truncated huCD4 D1D2 K27A (Homo sapiens, UniProt P01730, K27A); experiment: Cell-free in vitro translation and translocation; format: biochemical; details: 15 μM CADA
Method in brief: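 Proteinase K protection 30 min on ice, quenched with PMSF. Pellets washed in low-salt buffer (HEPES pH 7.6), then SDS-PAGE and phosphor imaging. Translocation normalised to untreated WT. Two to five independent experiments; Welch's t test.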

FL huCD4 A21V = FL huCD4 A21V (Homo sapiens, UniProt P01730, A21V); experiment: CADA down-modulation of cellular huCD4; format: cell-based
Method in brief: as §1

huCD4_1–32-YFP L12A = huCD4_1–32-YFP L12A (Homo sapiens, UniProt P01730, L12A); experiment: CADA inhibition of huCD4_1–32-YFP secretion; format: cell-based
Method in brief: as §2

FL huCD4 A17V = FL huCD4 A17V (Homo sapiens, UniProt P01730, A17V); experiment: CADA down-modulation of cellular huCD4; format: cell-based
Method in brief: as §1

FL huCD4 Q15N = FL huCD4 Q15N (Homo sapiens, UniProt P01730, Q15N); experiment: CADA down-modulation of cellular huCD4; format: cell-based; details: HEK293T, 48h
Method in brief: as §1

huCD4_1–32-YFP G25A = huCD4_1–32-YFP G25A (Homo sapiens, UniProt P01730, G25A); experiment: CADA inhibition of huCD4_1–32-YFP secretion; format: cell-based
Method in brief: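 HEK293T cells were lipofected with human CD4 residues 1–32 fused to the N-terminus of YFP (secreted, no membrane anchor). Test compound was added 6 h post-transfection as 1:5 serial dilutions (50–0.016 μM) for 48 h. Supernatant was captured on GFP-Trap magnetic beads for 1 h, washed in PBS, and YFP was read by flow cytometry. IC50 is 50% of the untreated control, from four-parameter fits of ≥3 replicate experiments. FC is mutant/WT mean IC50.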

FL huCD4 K32A = FL huCD4 K32A (Homo sapiens, UniProt P01730, K32A); experiment: CADA down-modulation of cellular huCD4; format: cell-based; details: read-out: Cellular huCD4 IC50 (μM) Mean, HEK293T, CADA 48h
Method in brief: as §1

FL huCD4 L30A = FL huCD4 L30A (Homo sapiens, UniProt P01730, L30A); experiment: CADA down-modulation of cellular huCD4; format: cell-based
Method in brief: as §1

FL huCD4 P6A = FL huCD4 P6A (Homo sapiens, UniProt P01730, P6A); experiment: CADA down-modulation of cellular huCD4; format: cell-based
Method in brief: as §1

[4] = target: truncated huCD4 D1D2 L12A (Homo sapiens, UniProt P01730, L12A); experiment: Cell-free in vitro translation and translocation; format: biochemical; details: 15 μM CADA
Method in brief: as §3

FL huCD4 R3A = FL huCD4 R3A (Homo sapiens, UniProt P01730, R3A); experiment: CADA down-modulation of cellular huCD4; format: cell-based
Method in brief: as §1

[5] = + less, − more sensitive to CADA
[6] = read-out: Cellular huCD4 IC50 (μM) Mean, HEK293T, CADA 48h
[7] = read-out: Secreted YFP IC50 (μM) Mean, HEK293T, CADA 48h

C=C1CN(S(=O)(=O)c2ccc(C)cc2)CCCN(Cc2ccccc2)CCCN(S(=O)(=O)c2ccc(C)cc2)C1 [CADA, Cyclotriazadisulfonamide]
increase in sensitivity to CADA (smaller IC50) relative to WT (FL huCD4 V28K): more than 3 fold
Cellular huCD4 FC (fold change of mean IC50 relative to WT) (FL huCD4 V29A; [5]): +1.2
IC50 (FL huCD4 V29A; [6]): 0.63 µM
Cellular huCD4 FC (fold change of mean IC50 relative to WT) (FL huCD4 T23A; [5]): +1.6
IC50 (FL huCD4 T23A; [6]): 0.87 µM
sensitivity to CADA (FL huCD4 K27R): kept full sensitivity to CADA
Secreted YFP FC (fold change of mean IC50 relative to WT) (huCD4_1–32-YFP N2A; [5]): −3.3
IC50 (huCD4_1–32-YFP N2A; [7]): 0.39 µM
Cellular huCD4 FC (fold change of mean IC50 relative to WT) (FL huCD4 G4A; [5]): −1.5
IC50 (FL huCD4 G4A; [6]): 0.35 µM
Secreted YFP FC (fold change of mean IC50 relative to WT) (huCD4_1–32-YFP L14A; [5]): −1.1
IC50 (huCD4_1–32-YFP L14A; [7]): 1.12 µM
sensitivity of translocation towards CADA compared to WT [1]: higher sensitivity towards CADA
Cellular huCD4 FC (fold change of mean IC50 relative to WT) (FL huCD4 H9A; [5]): +1.1
IC50 (FL huCD4 H9A; [6]): 0.62 µM
inhibitory effect of CADA on protein translocation compared to WT [2]: significantly reduced
Secreted YFP FC (fold change of mean IC50 relative to WT) (huCD4_1–32-YFP L30A; [5]): −1.2
IC50 (huCD4_1–32-YFP L30A; [7]): 1.08 µM
sensitivity of translocation towards CADA compared to WT [3]: significantly reduced sensitivity to CADA
Cellular huCD4 FC (fold change of mean IC50 relative to WT) (FL huCD4 A21V; [5]): +1.6
IC50 (FL huCD4 A21V; [6]): 0.87 µM
enhanced CADA sensitivity relative to WT (huCD4_1–32-YFP L12A): 5 fold
Secreted YFP FC (fold change of mean IC50 relative to WT) (huCD4_1–32-YFP L12A; [5]): −5.3
IC50 (huCD4_1–32-YFP L12A; [7]): 0.24 µM
Cellular huCD4 FC (fold change of mean IC50 relative to WT) (FL huCD4 A17V; [5]): +2.5
IC50 (FL huCD4 A17V; [6]): 1.33 µM
sensitivity to CADA (FL huCD4 Q15N): partially restored CADA sensitivity
Secreted YFP FC (fold change of mean IC50 relative to WT) (huCD4_1–32-YFP G25A; [5]): −3.6
IC50 (huCD4_1–32-YFP G25A; [7]): 0.35 µM
IC50 (FL huCD4 K32A): 1.42 µM
Cellular huCD4 FC (fold change of mean IC50 relative to WT) (FL huCD4 L30A; [5]): +1.6
IC50 (FL huCD4 L30A; [6]): 0.84 µM
Cellular huCD4 FC (fold change of mean IC50 relative to WT) (FL huCD4 P6A; [5]): +1.8
IC50 (FL huCD4 P6A; [6]): 0.96 µM
sensitivity of translocation towards CADA compared to WT [4]: higher sensitivity towards CADA
Cellular huCD4 FC (fold change of mean IC50 relative to WT) (FL huCD4 R3A; [5]): −1.1
IC50 (FL huCD4 R3A; [6]): 0.47 µM
